# According to ChEMBL document CHEMBL4689842, “EUbOPEN Chemogenomics Library wave 1” (2021):
# Where “and” joins values, the source holds several entries; their conditions need not be identical. Equal entries are not always repeated.
# Tested on: Fibroblast
# Assay: Multiplex assay against human fibroblast
# Type: toxicity, cell-based
# In short: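 Hoechst33342, BioTracker Green Microtubule Cytoskeleton Dye, MitoTracker Red and Annexin V Alexa Fluor 680 were added to live cells at seeding, and imaging on a CQ1 microscope at 37°C and 5% CO2 followed compound addition. Gating by CellPathfinder machine learning separated cells into Hoechst high-intensity objects or normal cells, then normal cells into healthy, pyknosed or fragmented nuclei, then pyknosed cells into mitotic or apoptotic. Per cents of healthy-nucleus cells are reported for the tubulin, mitochondrial-mass and membrane-permeability phenotypes.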
# [1] = 12 h, 1 µM, compound concentration 1 uM, replicate 1
# [2] = 12 h, 1 µM, compound concentration 1 uM, replicate 2
# [3] = 12 h, 10 µM, compound concentration 10 uM, replicate 1
# [4] = 12 h, 10 µM, compound concentration 10 uM, replicate 2
# [5] = 24 h, 1 µM, compound concentration 1 uM, replicate 1
# [6] = 24 h, 1 µM, compound concentration 1 uM, replicate 2
# [7] = 24 h, 10 µM, compound concentration 10 uM, replicate 1
# [8] = 24 h, 10 µM, compound concentration 10 uM, replicate 2
# [9] = 48 h, 10 µM, compound concentration 10 uM, replicate 1
# [10] = 48 h, 10 µM, compound concentration 10 uM, replicate 2
# [11] = 48 h, 1 µM, compound concentration 1 uM, replicate 1
# [12] = 48 h, 1 µM, compound concentration 1 uM, replicate 2
smiles,measurement,setting,value
CN[C@@H]1C[C@H]2O[C@@](C)([C@@H]1OC)n1c3ccccc3c3c4c(c5c6ccccc6n2c5c31)C(=O)NC4 [STAUROSPORINE],Population Apoptotic (%),[1],75%
same,Population Fragmented Nuclei (%),[1],41%
same,Population Healthy Nuclei (%),[1],14%
same,Population Hoechst High Intensity Objects (%),[1],31%
same,Population Membrane Permeable-Phenotype (%),[1],13%
same,Population Mitochondria Different-Phenotype (%),[1],2%
same,Population Mitotic Cells (%),[1],24%
same,Population Normal (%),[1],68%
same,Population Pyknosed Nuclei (%),[1],43%
same,Population Tubulin-Different-Phenotype (%),[1],10%
same,Population Apoptotic (%),[2],71%
same,Population Fragmented Nuclei (%),[2],48%
same,Population Healthy Nuclei (%),[2],19%
same,Population Hoechst High Intensity Objects (%),[2],46%
same,Population Membrane Permeable-Phenotype (%),[2],47%
same,Population Mitochondria Different-Phenotype (%),[2],11%
same,Population Mitotic Cells (%),[2],28%
same,Population Normal (%),[2],53%
same,Population Pyknosed Nuclei (%),[2],32%
same,Population Tubulin-Different-Phenotype (%),[2],11%
same,Population Apoptotic (%),[3],84% and 63% and 86%
same,Population Fragmented Nuclei (%),[3],30% and 31% and 36%
same,Population Healthy Nuclei (%),[3],9% and 21% and 10%
same,Population Hoechst High Intensity Objects (%),[3],26% and 29% and 21%
same,Population Mitochondria Different-Phenotype (%),[3],0% and 3% and 5%
same,Population Mitotic Cells (%),[3],15% and 36% and 13%
same,Population Normal (%),[3],73%
same,Population Pyknosed Nuclei (%),[3],59% and 46% and 52%
same,Population Tubulin-Different-Phenotype (%),[3],15% and 5%
same,Population Apoptotic (%),[4],77% and 73%
same,Population Fragmented Nuclei (%),[4],48% and 26% and 42%
same,Population Healthy Nuclei (%),[4],14% and 15% and 12%
same,Population Hoechst High Intensity Objects (%),[4],43% and 15%
same,Population Mitotic Cells (%),[4],22% and 26%
same,Population Normal (%),[4],56% and 84%
same,Population Pyknosed Nuclei (%),[4],37% and 57% and 45%
same,Population Apoptotic (%),[5],85%
same,Population Fragmented Nuclei (%),[5],61%
same,Population Healthy Nuclei (%),[5],2%
same,Population Hoechst High Intensity Objects (%),[5],21%
same,Population Membrane Permeable-Phenotype (%),[5],16%
same,Population Mitochondria Different-Phenotype (%),[5],0%
same,Population Mitotic Cells (%),[5],14%
same,Population Pyknosed Nuclei (%),[5],35%
same,Population Tubulin-Different-Phenotype (%),[5],16%
same,Population Apoptotic (%),[6],74%
same,Population Fragmented Nuclei (%),[6],58%
same,Population Healthy Nuclei (%),[6],11%
same,Population Hoechst High Intensity Objects (%),[6],34%
same,Population Membrane Permeable-Phenotype (%),[6],30%
same,Population Mitochondria Different-Phenotype (%),[6],10%
same,Population Mitotic Cells (%),[6],25%
same,Population Normal (%),[6],65%
same,Population Pyknosed Nuclei (%),[6],30%
same,Population Tubulin-Different-Phenotype (%),[6],0%
same,Population Apoptotic (%),[7],92% and 84% and 87%
same,Population Fragmented Nuclei (%),[7],51% and 58% and 59%
same,Population Healthy Nuclei (%),[7],6% and 7%
same,Population Hoechst High Intensity Objects (%),[7],18% and 20% and 22%
same,Population Membrane Permeable-Phenotype (%),[7],30% and 25% and 11%
same,Population Mitochondria Different-Phenotype (%),[7],0% and 3%
same,Population Mitotic Cells (%),[7],7% and 15% and 12%
same,Population Normal (%),[7],81% and 79% and 77%
same,Population Pyknosed Nuclei (%),[7],41% and 34%
same,Population Apoptotic (%),[8],72% and 88% and 77%
same,Population Healthy Nuclei (%),[8],20% and 46% and 37%
same,Population Hoechst High Intensity Objects (%),[8],38% and 27% and 26%
same,Population Membrane Permeable-Phenotype (%),[8],47% and 100% and 92%
same,Population Mitotic Cells (%),[8],27% and 11% and 22%
same,Population Normal (%),[8],61% and 72% and 73%
same,Population Pyknosed Nuclei (%),[8],26% and 36% and 38%
same,Population Apoptotic (%),[9],88% and 84%
same,Population Fragmented Nuclei (%),[9],60% and 64%
same,Population Healthy Nuclei (%),[9],14% and 23%
same,Population Hoechst High Intensity Objects (%),[9],34% and 36%
same,Population Membrane Permeable-Phenotype (%),[9],40% and 37%
same,Population Mitochondria Different-Phenotype (%),[9],6% and 16%
same,Population Mitotic Cells (%),[9],11% and 15%
same,Population Normal (%),[9],65% and 63%
same,Population Pyknosed Nuclei (%),[9],25% and 12%
same,Population Tubulin-Different-Phenotype (%),[9],53% and 54%
same,Population Apoptotic (%),[10],91% and 83%
same,Population Fragmented Nuclei (%),[10],79% and 82%
same,Population Healthy Nuclei (%),[10],10% and 8%
same,Population Hoechst High Intensity Objects (%),[10],44% and 33%
same,Population Membrane Permeable-Phenotype (%),[10],33% and 58%
same,Population Mitochondria Different-Phenotype (%),[10],8% and 0%
same,Population Mitotic Cells (%),[10],8% and 16%
same,Population Normal (%),[10],55% and 66%
same,Population Pyknosed Nuclei (%),[10],10% and 8%
same,Population Tubulin-Different-Phenotype (%),[10],58% and 66%
COc1cc(N2CCN(C)CC2)ccc1Nc1ncc2c(n1)N(C)c1ccccc1C(=O)N2C,Population Apoptotic (%),[1],58%
same,Population Fragmented Nuclei (%),[1],25%
same,Population Healthy Nuclei (%),[1],41%
same,Population Hoechst High Intensity Objects (%),[1],11%
same,Population Membrane Permeable-Phenotype (%),[1],14%
same,Population Mitochondria Different-Phenotype (%),[1],12%
same,Population Mitotic Cells (%),[1],41%
same,Population Normal (%),[1],88%
same,Population Pyknosed Nuclei (%),[1],32%
same,Population Tubulin-Different-Phenotype (%),[1],28%
same,Total Cell Count,[1],135
same,Population Apoptotic (%),[2],40%
same,Population Fragmented Nuclei (%),[2],5%
same,Population Healthy Nuclei (%),[2],82%
same,Population Hoechst High Intensity Objects (%),[2],4%
same,Population Membrane Permeable-Phenotype (%),[2],9%
same,Population Mitochondria Different-Phenotype (%),[2],21%
same,Population Mitotic Cells (%),[2],60%
same,Population Normal (%),[2],95%
same,Population Pyknosed Nuclei (%),[2],12%
same,Population Tubulin-Different-Phenotype (%),[2],15%
same,Total Cell Count,[2],104
same,Population Apoptotic (%),[3],65%
same,Population Fragmented Nuclei (%),[3],32%
same,Population Healthy Nuclei (%),[3],38%
same,Population Hoechst High Intensity Objects (%),[3],20%
same,Population Membrane Permeable-Phenotype (%),[3],17%
same,Population Mitochondria Different-Phenotype (%),[3],35%
same,Population Mitotic Cells (%),[3],34%
same,Population Normal (%),[3],79%
same,Population Pyknosed Nuclei (%),[3],28%
same,Population Tubulin-Different-Phenotype (%),[3],82%
same,Total Cell Count,[3],127
same,Population Apoptotic (%),[4],66%
same,Population Fragmented Nuclei (%),[4],15%
same,Population Healthy Nuclei (%),[4],61%
same,Population Hoechst High Intensity Objects (%),[4],5%
same,Population Membrane Permeable-Phenotype (%),[4],21%
same,Population Mitochondria Different-Phenotype (%),[4],96%
same,Population Mitotic Cells (%),[4],33%
same,Population Normal (%),[4],94%
same,Population Pyknosed Nuclei (%),[4],23%
same,Population Tubulin-Different-Phenotype (%),[4],100%
same,Total Cell Count,[4],42
same,Population Apoptotic (%),[5],60%
same,Population Fragmented Nuclei (%),[5],22%
same,Population Healthy Nuclei (%),[5],57%
same,Population Hoechst High Intensity Objects (%),[5],10%
same,Population Membrane Permeable-Phenotype (%),[5],17%
same,Population Mitochondria Different-Phenotype (%),[5],6%
same,Population Mitotic Cells (%),[5],39%
same,Population Normal (%),[5],89%
same,Population Pyknosed Nuclei (%),[5],19%
same,Population Tubulin-Different-Phenotype (%),[5],26%
same,Total Cell Count,[5],159
same,Population Apoptotic (%),[6],50%
same,Population Fragmented Nuclei (%),[6],9%
same,Population Healthy Nuclei (%),[6],75%
same,Population Hoechst High Intensity Objects (%),[6],6%
same,Population Membrane Permeable-Phenotype (%),[6],6%
same,Population Mitochondria Different-Phenotype (%),[6],12%
same,Population Mitotic Cells (%),[6],50%
same,Population Normal (%),[6],93%
same,Population Pyknosed Nuclei (%),[6],14%
same,Population Tubulin-Different-Phenotype (%),[6],6%
same,Total Cell Count,[6],101
same,Population Apoptotic (%),[7],60%
same,Population Fragmented Nuclei (%),[7],38%
same,Population Healthy Nuclei (%),[7],52%
same,Population Hoechst High Intensity Objects (%),[7],20%
same,Population Membrane Permeable-Phenotype (%),[7],5%
same,Population Mitochondria Different-Phenotype (%),[7],43%
same,Population Mitotic Cells (%),[7],40%
same,Population Normal (%),[7],79%
same,Population Pyknosed Nuclei (%),[7],9%
same,Population Tubulin-Different-Phenotype (%),[7],74%
same,Total Cell Count,[7],140
same,Population Apoptotic (%),[8],76%
same,Population Fragmented Nuclei (%),[8],11%
same,Population Healthy Nuclei (%),[8],63%
same,Population Hoechst High Intensity Objects (%),[8],8%
same,Population Membrane Permeable-Phenotype (%),[8],30%
same,Population Mitochondria Different-Phenotype (%),[8],93%
same,Population Mitotic Cells (%),[8],23%
same,Population Normal (%),[8],91%
same,Population Pyknosed Nuclei (%),[8],25%
same,Population Tubulin-Different-Phenotype (%),[8],66%
same,Total Cell Count,[8],44
same,Population Apoptotic (%),[11],54%
same,Population Fragmented Nuclei (%),[11],34%
same,Population Healthy Nuclei (%),[11],58%
same,Population Hoechst High Intensity Objects (%),[11],14%
same,Population Membrane Permeable-Phenotype (%),[11],19%
same,Population Mitochondria Different-Phenotype (%),[11],1%
same,Population Mitotic Cells (%),[11],45%
same,Population Normal (%),[11],85%
same,Population Pyknosed Nuclei (%),[11],7%
same,Population Tubulin-Different-Phenotype (%),[11],29%
same,Total Cell Count,[11],176
same,Population Apoptotic (%),[12],100%
same,Population Fragmented Nuclei (%),[12],25%
same,Population Healthy Nuclei (%),[12],72%
same,Population Hoechst High Intensity Objects (%),[12],7%
same,Population Membrane Permeable-Phenotype (%),[12],10%
same,Population Mitotic Cells (%),[12],0%
same,Population Normal (%),[12],92%
same,Population Pyknosed Nuclei (%),[12],1%
same,Population Tubulin-Different-Phenotype (%),[12],28%
same,Total Cell Count,[12],83
same,Population Apoptotic (%),[9],85%
same,Population Fragmented Nuclei (%),[9],49%
same,Population Healthy Nuclei (%),[9],45%
same,Population Hoechst High Intensity Objects (%),[9],28%
same,Population Membrane Permeable-Phenotype (%),[9],7%
same,Population Mitochondria Different-Phenotype (%),[9],12%
same,Population Mitotic Cells (%),[9],14%
same,Population Normal (%),[9],71%
same,Population Pyknosed Nuclei (%),[9],4%
same,Population Tubulin-Different-Phenotype (%),[9],44%
same,Total Cell Count,[9],201
same,Population Apoptotic (%),[10],100%
same,Population Fragmented Nuclei (%),[10],39%
same,Population Healthy Nuclei (%),[10],58%
same,Population Hoechst High Intensity Objects (%),[10],18%
same,Population Membrane Permeable-Phenotype (%),[10],5%
same,Population Mitochondria Different-Phenotype (%),[10],8%
same,Population Mitotic Cells (%),[10],0%
same,Population Normal (%),[10],81%
same,Population Pyknosed Nuclei (%),[10],2%
same,Population Tubulin-Different-Phenotype (%),[10],62%
same,Total Cell Count,[10],188
